The source made the active and inactive calls. The rule behind the calls is not given here. Square brackets hold non-standard residues; d marks the D form. Peptide text beside a SMILES is read from it. * marks the point of attachment. ξ: configuration not given here. Phe(4-NO2) = N[C@@H](Cc1ccc([N+](=O)[O-])cc1)C(=O)O; Phe(4-CN) = N#Cc1ccc(C[C@H](N)C(=O)O)cc1; 2Pal = N[C@@H](Cc1ccccn1)C(=O)O; 3Pal = N[C@@H](Cc1cccnc1)C(=O)O; Cha = N[C@@H](CC1CCCCC1)C(=O)O; Phg = N[C@H](C(=O)O)c1ccccc1; Tle = CC(C)(C)[C@H](N)C(=O)O; ξTic = O=C(O)C1Cc2ccccc2CN1; ξChg = NC(C(=O)O)C1CCCCC1; 3Abz = Nc1cccc(C(=O)O)c1; 4Abz = Nc1ccc(C(=O)O)cc1; Nva = CCC[C@H](N)C(=O)O; 2Abz = Nc1ccccc1C(=O)O; ξPip = O=C(O)C1CCCCN1; ξPra = C#CCC(N)C(=O)O; Aib = CC(C)(N)C(=O)O; Bz = O=C(c1ccccc1)*; βAla = NCCC(=O)O
Experiments:
[1] = target: Prothrombin (Homo sapiens) (UniProt P00734); assay: Inhibition of thrombin (unknown origin) at 25 uM by homogeneous fluorimetric assay
[2] = target: Genome polyprotein (dengue virus type 2) (UniProt P12823); assay: Inhibition of Dengue virus serotype 2 NS2B-NS3 protease at 50 uM by homogeneous fluorimetric assay
[3] = target: Genome polyprotein (West Nile virus) (UniProt P06935); assay: Inhibition of West Nile virus […] NS2B-NS3 protease at 50 uM by homogeneous fluorimetric assay
Sequence of Genome polyprotein (West Nile virus) (P06935 whole entry): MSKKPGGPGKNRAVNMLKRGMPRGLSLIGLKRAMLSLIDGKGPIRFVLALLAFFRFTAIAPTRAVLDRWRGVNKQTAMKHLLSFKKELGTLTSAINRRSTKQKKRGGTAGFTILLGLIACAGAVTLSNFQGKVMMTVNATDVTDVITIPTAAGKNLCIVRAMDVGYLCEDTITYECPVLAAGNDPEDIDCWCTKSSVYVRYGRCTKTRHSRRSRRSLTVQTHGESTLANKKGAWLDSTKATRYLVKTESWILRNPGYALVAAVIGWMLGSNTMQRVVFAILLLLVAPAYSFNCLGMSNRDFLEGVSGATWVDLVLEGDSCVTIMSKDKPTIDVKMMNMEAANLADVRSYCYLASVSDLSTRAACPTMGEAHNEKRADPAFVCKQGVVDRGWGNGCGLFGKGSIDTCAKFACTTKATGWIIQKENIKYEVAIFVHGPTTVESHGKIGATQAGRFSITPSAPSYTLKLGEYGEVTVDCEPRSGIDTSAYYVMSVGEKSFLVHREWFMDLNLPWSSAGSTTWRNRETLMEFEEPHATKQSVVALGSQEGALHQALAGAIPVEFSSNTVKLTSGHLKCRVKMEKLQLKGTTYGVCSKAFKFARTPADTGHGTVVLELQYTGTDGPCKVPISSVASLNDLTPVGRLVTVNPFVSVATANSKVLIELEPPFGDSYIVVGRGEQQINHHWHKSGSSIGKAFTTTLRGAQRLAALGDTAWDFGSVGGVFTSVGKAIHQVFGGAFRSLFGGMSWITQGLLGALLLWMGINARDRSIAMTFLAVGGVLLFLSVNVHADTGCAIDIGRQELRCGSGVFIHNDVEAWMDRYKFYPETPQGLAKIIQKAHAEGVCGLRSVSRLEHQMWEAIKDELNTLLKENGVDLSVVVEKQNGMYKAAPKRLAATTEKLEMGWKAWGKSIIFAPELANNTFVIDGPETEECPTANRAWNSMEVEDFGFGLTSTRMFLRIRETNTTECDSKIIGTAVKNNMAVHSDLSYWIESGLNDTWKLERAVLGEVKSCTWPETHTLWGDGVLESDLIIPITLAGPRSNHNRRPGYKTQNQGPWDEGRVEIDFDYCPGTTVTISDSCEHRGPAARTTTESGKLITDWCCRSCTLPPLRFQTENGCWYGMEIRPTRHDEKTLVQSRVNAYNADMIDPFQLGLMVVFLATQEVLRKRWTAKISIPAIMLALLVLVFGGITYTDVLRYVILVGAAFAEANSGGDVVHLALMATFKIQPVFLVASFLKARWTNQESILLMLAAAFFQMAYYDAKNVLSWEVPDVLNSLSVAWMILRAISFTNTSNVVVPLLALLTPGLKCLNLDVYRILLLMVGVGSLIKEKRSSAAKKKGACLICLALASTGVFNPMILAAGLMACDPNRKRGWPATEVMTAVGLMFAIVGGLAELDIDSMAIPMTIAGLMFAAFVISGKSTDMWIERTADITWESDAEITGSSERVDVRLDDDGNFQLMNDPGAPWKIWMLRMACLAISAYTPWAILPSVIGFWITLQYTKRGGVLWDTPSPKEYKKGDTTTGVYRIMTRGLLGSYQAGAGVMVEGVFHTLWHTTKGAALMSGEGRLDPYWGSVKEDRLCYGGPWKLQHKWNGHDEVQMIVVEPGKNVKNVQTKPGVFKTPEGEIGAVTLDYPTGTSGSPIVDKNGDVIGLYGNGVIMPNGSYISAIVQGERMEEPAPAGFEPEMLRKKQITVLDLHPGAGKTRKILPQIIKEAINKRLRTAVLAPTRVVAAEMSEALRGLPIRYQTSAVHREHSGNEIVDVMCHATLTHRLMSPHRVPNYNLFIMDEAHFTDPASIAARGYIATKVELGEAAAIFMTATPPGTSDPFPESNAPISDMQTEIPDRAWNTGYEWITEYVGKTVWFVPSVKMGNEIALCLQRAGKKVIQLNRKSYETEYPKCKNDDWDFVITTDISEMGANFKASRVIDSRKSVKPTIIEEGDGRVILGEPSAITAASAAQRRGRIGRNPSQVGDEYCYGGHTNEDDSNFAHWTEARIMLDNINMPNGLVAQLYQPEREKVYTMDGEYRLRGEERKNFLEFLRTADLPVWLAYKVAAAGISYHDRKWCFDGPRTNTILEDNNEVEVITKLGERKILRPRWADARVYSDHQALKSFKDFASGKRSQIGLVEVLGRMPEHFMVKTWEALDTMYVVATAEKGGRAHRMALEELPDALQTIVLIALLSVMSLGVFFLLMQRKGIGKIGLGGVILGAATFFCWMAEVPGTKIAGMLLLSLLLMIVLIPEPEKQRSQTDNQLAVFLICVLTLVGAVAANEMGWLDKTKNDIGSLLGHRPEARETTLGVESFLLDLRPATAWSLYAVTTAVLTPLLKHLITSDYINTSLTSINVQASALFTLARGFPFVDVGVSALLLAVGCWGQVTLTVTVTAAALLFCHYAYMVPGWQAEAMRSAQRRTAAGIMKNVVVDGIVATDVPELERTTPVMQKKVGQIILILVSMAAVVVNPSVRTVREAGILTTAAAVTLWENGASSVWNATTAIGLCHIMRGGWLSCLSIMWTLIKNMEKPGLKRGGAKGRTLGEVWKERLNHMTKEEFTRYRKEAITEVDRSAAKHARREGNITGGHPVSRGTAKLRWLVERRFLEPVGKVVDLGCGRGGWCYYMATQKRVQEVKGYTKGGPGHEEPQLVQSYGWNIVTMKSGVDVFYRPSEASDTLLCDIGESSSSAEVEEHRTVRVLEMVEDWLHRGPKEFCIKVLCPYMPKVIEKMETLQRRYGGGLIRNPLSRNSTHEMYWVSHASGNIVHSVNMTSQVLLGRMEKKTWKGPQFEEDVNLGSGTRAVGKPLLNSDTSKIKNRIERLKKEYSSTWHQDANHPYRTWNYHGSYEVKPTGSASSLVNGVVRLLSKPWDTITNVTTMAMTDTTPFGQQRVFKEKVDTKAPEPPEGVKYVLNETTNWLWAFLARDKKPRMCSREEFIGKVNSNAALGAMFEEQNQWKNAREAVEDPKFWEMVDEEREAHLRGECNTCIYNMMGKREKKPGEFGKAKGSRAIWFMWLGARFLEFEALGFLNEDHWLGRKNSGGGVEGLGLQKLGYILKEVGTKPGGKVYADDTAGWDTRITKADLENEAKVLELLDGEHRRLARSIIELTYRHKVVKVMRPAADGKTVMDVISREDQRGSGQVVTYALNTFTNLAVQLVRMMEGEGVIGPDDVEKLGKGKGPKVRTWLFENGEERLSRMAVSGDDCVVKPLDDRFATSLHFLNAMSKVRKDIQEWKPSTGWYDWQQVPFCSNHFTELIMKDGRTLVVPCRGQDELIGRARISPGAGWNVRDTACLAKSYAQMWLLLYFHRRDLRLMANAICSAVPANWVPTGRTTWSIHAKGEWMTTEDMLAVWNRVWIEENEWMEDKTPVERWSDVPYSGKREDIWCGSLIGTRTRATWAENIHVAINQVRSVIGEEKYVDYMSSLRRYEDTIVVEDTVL
In short: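 WNV NS2B-NS3 protease percent inhibition, homogeneous fluorimetric assay: enzyme 150 nM, inhibitor 50 μM, substrate 50 μM (Km = 212 μM); triplicate, SD below 10%.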

Genome polyprotein [4] = target: Genome polyprotein (dengue virus type 2, UniProt P12823); assay: Inhibition of Dengue virus serotype 2 NS2B-NS3 protease by homogeneous fluorimetric assay
Genome polyprotein [5] = target: Genome polyprotein (West Nile virus, UniProt P06935); assay: Inhibition of West Nile virus […] NS2B-NS3 protease by homogeneous fluorimetric assay
Sequence of Genome polyprotein (West Nile virus, UniProt P06935) (P06935 1371-1501 limits assumed): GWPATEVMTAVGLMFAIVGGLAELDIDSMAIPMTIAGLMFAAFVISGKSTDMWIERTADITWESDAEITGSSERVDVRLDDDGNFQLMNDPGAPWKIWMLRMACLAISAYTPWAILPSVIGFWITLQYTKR
Sequence of Genome polyprotein (West Nile virus, UniProt P06935) (P06935 1502-2120 limits assumed): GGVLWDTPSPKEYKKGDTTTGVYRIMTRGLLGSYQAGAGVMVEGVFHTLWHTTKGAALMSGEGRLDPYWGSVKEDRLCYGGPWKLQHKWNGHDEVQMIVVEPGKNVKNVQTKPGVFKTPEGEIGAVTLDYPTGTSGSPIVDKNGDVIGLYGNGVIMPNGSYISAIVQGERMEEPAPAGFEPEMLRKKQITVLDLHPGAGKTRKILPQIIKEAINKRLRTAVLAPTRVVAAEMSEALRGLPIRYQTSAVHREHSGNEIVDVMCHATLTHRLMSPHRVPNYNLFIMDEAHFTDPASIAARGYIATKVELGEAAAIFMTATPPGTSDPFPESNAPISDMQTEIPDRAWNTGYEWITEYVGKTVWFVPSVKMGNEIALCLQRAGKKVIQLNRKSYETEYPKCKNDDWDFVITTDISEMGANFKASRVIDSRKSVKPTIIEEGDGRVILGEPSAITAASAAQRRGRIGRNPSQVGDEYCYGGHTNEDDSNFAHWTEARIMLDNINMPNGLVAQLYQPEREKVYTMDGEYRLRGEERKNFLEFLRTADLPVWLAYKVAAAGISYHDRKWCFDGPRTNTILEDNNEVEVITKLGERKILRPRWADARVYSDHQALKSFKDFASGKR

SMILES | inhibition [1] | inhibition [2] [%] | inhibition [3] [%] | IC50 (Genome polyprotein [4]) [µM] | IC50 (Genome polyprotein [5]) [µM] | Ki (Genome polyprotein [5]) [µM]
N=C(N)NCCC[C@H](NC(=O)c1ccccc1)C(=O)N[C@@H](CCCCN)C(=O)NCCC(N)=O (Bz-Arg-Lys-[βAla]-NH2) | inactive | 32.9 | 19.8 | 109 | – | –
CCCC[C@H](NC(=O)[C@H](CCCCN)NC(=O)[C@H](CCCNC(=N)N)NC(=O)c1ccc(/C=C2\SC(=O)N(C3CCCC3)C2=O)cc1)C(N)=O | – | 98.2 | 51.8 | 2.5 | – | –
CC(C)[C@H](NC(=O)[C@H](CCCCN)NC(=O)[C@H](CCCNC(=N)N)NC(=O)c1ccccc1)C(N)=O (Bz-Arg-Lys-Val-NH2) | 4.9% | 60 | 18.3 | 28.8 | – | –
N#C/C(=C\c1ccc(C(=O)N[C@@H](CCCNC(=N)N)C(=O)N[C@@H](CCCCN)C(=O)NC(C(N)=O)c2ccccc2)cc1)C(=O)NC1CC1 (stereo partly specified) | 5.6% | 98.6 | 90.2 | 1.3 | – | –
N#C/C(=C\c1ccc(C(=O)N[C@@H](CCCNC(=N)N)C(=O)N[C@@H](CCCCN)C(=O)N2Cc3ccccc3CC2C(N)=O)cc1)C(=O)NC1CC1 (stereo partly specified) | inactive | 59.2 | 38.3 | 24.9 | – | –
N=C(N)NCCC[C@H](NC(=O)c1ccccc1)C(=O)N[C@@H](CCCCN)C(=O)NC(C(N)=O)C1CCCCC1 (stereo partly drawn) (Bz-Arg-Lys-[ξChg]-NH2) | inactive | 71.7 | 12.1 | 17.4 | – | –
N=C(N)NCCC[C@H](NC(=O)c1ccccc1)C(=O)N[C@@H](CCCCN)C(=O)N[C@@H](Cc1c[nH]c2ccccc12)C(N)=O (Bz-Arg-Lys-Trp-NH2) | inactive | 74.1 | 32.8 | 17.6 | – | –
CC(C)(C)[C@H](NC(=O)[C@H](CCCCN)NC(=O)[C@H](CCCNC(=N)N)NC(=O)c1ccc(/C=C(\C#N)C(=O)NC2CC2)cc1)C(N)=O | 5% | 32.5 | 26.7 | 57.6 | – | –
N=C(N)NCCC[C@H](NC(=O)c1ccccc1)C(=O)N[C@@H](CCCCN)C(=O)Nc1ccc(C(N)=O)cc1 (Bz-Arg-Lys-[4Abz]-NH2) | 9.2% | 27.5 | 17.9 | 92.2 | – | –
CCCC[C@@H](NC(=O)[C@H](CCCCN)NC(=O)[C@H](CCCNC(=N)N)NC(=O)c1ccccc1)C(N)=O | 4.9% | 72.7 | 16.1 | 14.1 | – | –
CCC[C@H](NC(=O)[C@H](CCCCN)NC(=O)[C@H](CCCNC(=N)N)NC(=O)c1ccccc1)C(N)=O (Bz-Arg-Lys-[Nva]-NH2) | inactive | 62 | 8.5 | 25.2 | – | –
N=C(N)NCCC[C@H](NC(=O)c1ccc(/C=C2\SC(=O)N(C3CCCC3)C2=O)cc1)C(=O)N[C@@H](CCCCN)C(=O)N1Cc2ccccc2CC1C(N)=O (stereo partly specified) | 7.6% | 85.7 | 49.4 | 10.5 | – | –
N=C(N)NCCC[C@H](NC(=O)c1ccccc1)C(=O)N[C@@H](CCCCN)C(=O)N[C@H](C(N)=O)c1ccccc1 (Bz-Arg-Lys-[Phg]-NH2) | inactive | 95 | 39.3 | 3.3 | 58 | 49
N=C(N)NCCC[C@H](NC(=O)c1ccccc1)C(=O)N[C@@H](CCCCN)C(=O)N[C@@H](Cc1ccc([N+](=O)[O-])cc1)C(N)=O (Bz-Arg-Lys-[Phe(4-NO2)]-NH2) | inactive | 66.6 | 21.3 | 17.5 | – | –
N=C(N)NCCC[C@H](NC(=O)c1ccccc1)C(=O)N[C@@H](CCCCN)C(=O)N1CCCCC1C(N)=O (stereo partly drawn) (Bz-Arg-Lys-[ξPip]-NH2) | inactive | 13.7 | 12.1 | 159 | – | –
N=C(N)NCCC[C@H](NC(=O)c1ccccc1)C(=O)N[C@@H](CCCCN)C(=O)N1CCC[C@H]1C(N)=O (Bz-Arg-Lys-Pro-NH2) | inactive | 20 | 3.6 | 192 | – | –
N#Cc1ccc(C[C@H](NC(=O)[C@H](CCCCN)NC(=O)[C@H](CCCNC(=N)N)NC(=O)c2ccccc2)C(N)=O)cc1 (Bz-Arg-Lys-[Phe(4-CN)]-NH2) | inactive | 71.7 | 15.9 | 14.4 | – | –
CCCC[C@H](NC(=O)[C@H](CCCCN)NC(=O)[C@H](CCCNC(=N)N)NC(=O)c1ccc(/C=C(\C#N)C(=O)NC2CC2)cc1)C(N)=O | – | 88.5 | 28 | 5.3 | – | –
CC(C)(C)[C@H](NC(=O)[C@H](CCCCN)NC(=O)[C@H](CCCNC(=N)N)NC(=O)c1ccccc1)C(N)=O (Bz-Arg-Lys-[Tle]-NH2) | inactive | 18.8 | 11.7 | 137 | – | –

SMILES | inhibition [1] | inhibition [2] [%] | inhibition [3] [%] | IC50 (Genome polyprotein [4]) [µM] | IC50 (Genome polyprotein [5]) [µM] | Ki (Genome polyprotein [5]) [µM]
N=C(N)NCCC[C@H](NC(=O)c1ccccc1)C(=O)N[C@@H](CCCCN)C(=O)Nc1cccc(C(N)=O)c1 (Bz-Arg-Lys-[3Abz]-NH2) | 5.6% | 27 | 23 | 96.6 | – | –
N=C(N)NCCC[C@H](NC(=O)c1ccccc1)C(=O)N[C@@H](CCCCN)C(=O)N[C@@H](Cc1cccnc1)C(N)=O (Bz-Arg-Lys-[3Pal]-NH2) | inactive | 61.3 | 12.5 | 30.1 | – | –
CCCC[C@H](NC(=O)[C@H](CCCCN)NC(=O)[C@H](CCCNC(=N)N)NC(=O)c1ccccc1)C(N)=O | – | 68.1 | 7.7 | 13.3 | – | –
N=C(N)NCCC[C@H](NC(=O)c1ccccc1)C(=O)N[C@@H](CCCCN)C(=O)Nc1ccccc1C(N)=O (Bz-Arg-Lys-[2Abz]-NH2) | 6.4% | 62 | 8.7 | 15.8 | – | –
CC(C)(NC(=O)[C@H](CCCCN)NC(=O)[C@H](CCCNC(=N)N)NC(=O)c1ccccc1)C(N)=O (Bz-Arg-Lys-[Aib]-NH2) | inactive | 55 | 13.7 | 46.7 | – | –
C#CCC(NC(=O)[C@H](CCCCN)NC(=O)[C@H](CCCNC(=N)N)NC(=O)c1ccccc1)C(N)=O (stereo partly drawn) (Bz-Arg-Lys-[ξPra]-NH2) | 5.2% | 72.5 | 14.3 | 17.5 | – | –
N=C(N)NCCC[C@H](NC(=O)c1ccccc1)C(=O)N[C@@H](CCCCN)C(=O)NCC(N)=O (Bz-Arg-Lys-Gly-NH2) | 3.5% | 70.4 | 44.6 | 21 | – | –
C[C@@H](O)[C@H](NC(=O)[C@H](CCCCN)NC(=O)[C@H](CCCNC(=N)N)NC(=O)c1ccccc1)C(N)=O (Bz-Arg-Lys-Thr-NH2) | inactive | 32.1 | 16.5 | 98.6 | – | –
CC(C)C[C@H](NC(=O)[C@H](CCCCN)NC(=O)[C@H](CCCNC(=N)N)NC(=O)c1ccccc1)C(N)=O (Bz-Arg-Lys-Leu-NH2) | 5.9% | 63.2 | 18.4 | 22.7 | – | –
CSCC[C@H](NC(=O)[C@H](CCCCN)NC(=O)[C@H](CCCNC(=N)N)NC(=O)c1ccccc1)C(N)=O (Bz-Arg-Lys-Met-NH2) | 6.2% | 45 | 11.8 | 47.5 | – | –
CC(C)(C)[C@H](NC(=O)[C@H](CCCCN)NC(=O)[C@H](CCCNC(=N)N)NC(=O)c1ccc(/C=C2\SC(=O)N(C3CCCC3)C2=O)cc1)C(N)=O | 10.2% | 60.6 | 28 | 29.8 | – | –
N=C(N)NCCC[C@H](NC(=O)c1ccccc1)C(=O)N[C@@H](CCCCN)C(=O)N1Cc2ccccc2CC1C(N)=O (stereo partly drawn) (Bz-Arg-Lys-[ξTic]-NH2) | inactive | 41.6 | 17.8 | 65.8 | – | –
CC[C@H](C)[C@H](NC(=O)[C@H](CCCCN)NC(=O)[C@H](CCCNC(=N)N)NC(=O)c1ccccc1)C(N)=O (Bz-Arg-Lys-Ile-NH2) | 4.6% | 56.6 | 14.9 | 28.2 | – | –
C[C@H](NC(=O)[C@H](CCCCN)NC(=O)[C@H](CCCNC(=N)N)NC(=O)c1ccccc1)C(N)=O (Bz-Arg-Lys-Ala-NH2) | 7.2% | 46.6 | 26 | 35.6 | – | –
N=C(N)NCCC[C@H](NC(=O)c1ccccc1)C(=O)N[C@@H](CCCCN)C(=O)N[C@@H](Cc1ccc(O)cc1)C(N)=O (Bz-Arg-Lys-Tyr-NH2) | 7.9% | 82.3 | 12.9 | 7.4 | – | –
N=C(N)NCCC[C@H](NC(=O)c1ccccc1)C(=O)N[C@@H](CCCCN)C(=O)N[C@@H](Cc1ccccn1)C(N)=O (Bz-Arg-Lys-[2Pal]-NH2) | inactive | 53 | 9.8 | 44.3 | – | –
N=C(N)NCCC[C@H](NC(=O)c1ccccc1)C(=O)N[C@@H](CCCCN)C(=O)N[C@@H](CO)C(N)=O (Bz-Arg-Lys-Ser-NH2) | 6.2% | 57.9 | 21.9 | 30.1 | – | –
N=C(N)NCCC[C@H](NC(=O)c1ccccc1)C(=O)N[C@@H](CCCCN)C(=O)N[C@@H](CC1CCCCC1)C(N)=O (Bz-Arg-Lys-[Cha]-NH2) | inactive | 80 | 19.1 | 8.2 | – | –
N=C(N)NCCC[C@H](NC(=O)c1ccccc1)C(=O)N[C@@H](CCCCN)C(=O)N[C@@H](Cc1ccccc1)C(N)=O (Bz-Arg-Lys-Phe-NH2) | 7.2% | 80.7 | 18.2 | 11.9 | – | –

From ChEMBL document CHEMBL3352023, “C-terminal residue optimization and fragment merging: discovery of a potent Peptide-hybrid inhibitor of dengue protease” (ACS Med Chem Lett, 2014)
